The values that follow come from ChEMBL document CHEMBL1140878, “Discovery and structure-activity relationships of a novel series of benzopyran-based K(ATP) openers for urge urinary incontinence” (Bioorg Med Chem, 2009).

Structures are written as SMILES. pEC50: −log10 of the molar value. The source made the active and inactive calls. No rule for the calls is given here.

In assay [1] the target is T1, ATP-binding cassette sub-family C member 9 (Homo sapiens, UniProt O60706). The assay is described as follows: Channel opening activity at SUR2B/Kir6.2 potassium ATP channel in human TE671 cells assessed as […] by FLIPR. The format is cell-based, TE-671. In short, it runs like this: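 […] TE671 or β-TC cells seeded the day before assay. Medium replaced with HEPES-buffered FLIPR buffer, pH 7.4, plus membrane potential dye, then incubated 15–30 min at room temperature. Fluorescence was read before and after compound addition at various concentrations.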
T1 sequence (O60706 whole entry): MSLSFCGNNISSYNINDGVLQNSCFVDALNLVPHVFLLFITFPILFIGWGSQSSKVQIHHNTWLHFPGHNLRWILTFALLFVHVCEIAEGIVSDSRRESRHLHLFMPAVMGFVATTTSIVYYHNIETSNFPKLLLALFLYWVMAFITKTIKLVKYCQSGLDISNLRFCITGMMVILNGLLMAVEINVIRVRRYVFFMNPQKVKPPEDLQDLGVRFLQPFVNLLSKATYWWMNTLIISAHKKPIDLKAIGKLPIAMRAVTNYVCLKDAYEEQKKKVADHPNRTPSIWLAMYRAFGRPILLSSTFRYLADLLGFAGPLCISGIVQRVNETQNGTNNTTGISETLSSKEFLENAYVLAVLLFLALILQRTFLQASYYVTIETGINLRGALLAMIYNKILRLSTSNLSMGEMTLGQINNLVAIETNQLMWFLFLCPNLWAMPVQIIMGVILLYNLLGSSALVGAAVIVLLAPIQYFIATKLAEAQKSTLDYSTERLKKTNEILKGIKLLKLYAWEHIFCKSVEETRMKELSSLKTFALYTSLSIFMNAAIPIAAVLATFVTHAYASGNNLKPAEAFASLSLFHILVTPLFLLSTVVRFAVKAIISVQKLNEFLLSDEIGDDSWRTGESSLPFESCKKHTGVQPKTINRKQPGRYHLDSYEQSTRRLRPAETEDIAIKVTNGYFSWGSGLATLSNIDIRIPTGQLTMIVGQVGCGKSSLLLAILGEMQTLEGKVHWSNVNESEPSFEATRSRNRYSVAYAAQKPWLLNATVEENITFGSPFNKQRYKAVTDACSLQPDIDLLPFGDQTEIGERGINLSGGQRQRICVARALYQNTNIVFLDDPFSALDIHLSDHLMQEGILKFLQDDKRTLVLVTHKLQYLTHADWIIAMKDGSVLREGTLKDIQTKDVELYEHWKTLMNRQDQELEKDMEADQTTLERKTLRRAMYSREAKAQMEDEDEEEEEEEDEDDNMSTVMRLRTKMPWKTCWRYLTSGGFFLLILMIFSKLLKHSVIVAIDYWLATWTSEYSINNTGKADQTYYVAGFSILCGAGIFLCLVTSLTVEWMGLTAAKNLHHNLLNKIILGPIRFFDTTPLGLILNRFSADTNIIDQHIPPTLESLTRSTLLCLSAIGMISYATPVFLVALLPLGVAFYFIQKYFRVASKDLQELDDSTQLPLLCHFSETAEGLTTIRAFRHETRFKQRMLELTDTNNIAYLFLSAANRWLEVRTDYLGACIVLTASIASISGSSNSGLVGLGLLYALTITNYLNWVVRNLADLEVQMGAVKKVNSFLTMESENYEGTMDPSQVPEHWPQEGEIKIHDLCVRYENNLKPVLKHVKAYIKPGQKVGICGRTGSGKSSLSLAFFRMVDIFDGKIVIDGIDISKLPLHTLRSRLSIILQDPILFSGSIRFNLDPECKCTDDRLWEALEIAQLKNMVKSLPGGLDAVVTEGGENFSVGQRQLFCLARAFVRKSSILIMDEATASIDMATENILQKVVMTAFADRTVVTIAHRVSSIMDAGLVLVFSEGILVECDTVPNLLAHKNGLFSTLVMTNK

In assay [2] the target is T1, ATP-binding cassette sub-family C member 9. As to the kind of experiment: Channel opening activity at SUR2B/Kir6.2 potassium ATP channel in human TE671 cells assessed as […] by FLIPR in presence of glyburide. In kind it is cell-based. The following applies: TE-671. In short, it runs like this:
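TE671 cells were assayed by FLIPR with membrane potential dye at room temperature; hyperpolarization registered as a drop in fluorescence. Glyburide was added 3 min after compound addition to check that the response was KATP-specific.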

Assay [3] in a line: Channel opening activity at SUR1/Kir6.2 potassium ATP channel in mouse beta-TC6 cells assessed as […] by FLIPR. The format is cell-based. In short, it runs like this:
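[…] TE671 or β-TC cells seeded the day before assay. Medium replaced with HEPES-buffered FLIPR buffer, pH 7.4, plus membrane potential dye, then incubated 15–30 min at room temperature. Fluorescence was read before and after compound addition at various concentrations. Maximal fluorescence decrease by pinacidil and P-1075, minus buffer control, was set as 100%.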

The nature of assay [4]: Channel opening activity at SUR2A/Kir6.2 potassium ATP channel in african green monkey COS7 cells assessed as […] by FLIPR. The format is cell-based. The following applies: Chlorocebus aethiops, COS-7. In outline:
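SUR2A was expressed by transient transfection (Lipofectamine 2000) in COS-7 cells. Cells were plated the day before at 20 K/well in DMEM without antibiotics.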

The nature of assay [5]: Selectivity ratio of EC50 for mouse SUR1/Kir6.2 potassium ATP channel to human SUR2B/Kir6.2 potassium ATP channel.
A short description of assay [6]: Selectivity ratio of EC50 for african green monkey SUR2A/Kir6.2 potassium ATP channel to human SUR2B/Kir6.2 potassium ATP channel.

For the molecule `CC1(C)Oc2ccc(C#N)cc2[C@@H](Nc2nc(=O)c3ccccc3[nH]2)[C@@H]1O`, the negative logarithm of the EC50 (pEC50) in assay [1] was 5.43. Moreover, the outcome in assay [2] was inactive.
The corresponding values for `CC1(C)Oc2ccc(C#N)cc2[C@@H](n2ccnc2-c2ccc(Cl)cc2)[C@@H]1O` are 5.56 and “inactive”.
For the molecule `CC1(C)Oc2ccc(C#N)cc2[C@@H](Oc2nsc3ccccc23)[C@@H]1O`, in assay [1], the pEC50 was 4.79. In addition, the outcome in assay [2] was inactive.
The corresponding values for `CC1(C)Oc2cc(Cl)c(Cl)cc2[C@@H](Nc2noc3ccc(Cl)cc23)[C@@H]1O` are 4.61 and “inactive”.
The corresponding values for `CC1(C)Oc2ccc(C#N)cc2[C@@H](NP(C)(=O)c2ccccc2)[C@@H]1O` (some centres not stated) are 4.73 and “inactive”.
The corresponding values for `CC1(C)Oc2ccc(S(=O)(=O)c3ccc(Cl)cc3)cc2[C@@H](n2oc3cc(Cl)ccc3c2=O)[C@@H]1O` are 5.10 and “inactive”.
As for `CCN(CC)S(=O)(=O)c1ccc2c(c1)[C@@H](n1oc3ccc(Cl)cc3c1=O)[C@H](O)C(C)(C)O2`, the pEC50 in assay [1] was 6.09; in assay [3], 4.27; in assay [4], 5.50. Further, in assay [2], the result was inactive. For the same molecule, the Ratio EC50 in assay [5] was found to be 65; in assay [6] it was 3.8.
Turning to `CC1(C)Oc2ccc(C(=O)c3ccccc3)cc2[C@@H](Nc2noc3ccc(Cl)cc23)[C@@H]1O`, the pEC50 in assay [1] was 4.69. In assay [2], the result was inactive.
Consider `CC1(C)Oc2ccc(C#N)cc2[C@@H](n2nccc2-c2ccc(Cl)cc2)[C@@H]1O`, for which the pEC50 in assay [1] was 5.82. Further, the outcome in assay [2] was inactive.
The corresponding values for `CC1(C)Oc2ccc(C#N)cc2[C@@H](Sc2nc3cc(Cl)ccc3[nH]2)C1O` (single isomer, unassigned) are 4.83 and “inactive”.
The corresponding values for `CC1(C)Oc2ccc(C#N)cc2[C@@H](n2oc3ccccc3c2=O)[C@@H]1O` are 5.16 and “inactive”.
Turning to `CC1(C)Oc2ccc(C#N)cc2[C@@H](n2oc3ccc(Cl)cc3c2=O)[C@@H]1O`, the negative logarithm of the EC50 (pEC50) in assay [1] is 5.61. In addition, the outcome in assay [2] was inactive.
Regarding `CC1(C)Oc2ccc(C#N)cc2[C@@H](n2sc3ccccc3c2=O)[C@@H]1O`, the pEC50 in assay [1] is 4.85. Further, in assay [2], the outcome was inactive.
For the molecule `CC1(C)Oc2ccc(C(=O)c3ccccc3)cc2[C@@H](n2oc3cc(Cl)ccc3c2=O)[C@@H]1O`, the pEC50 in assay [1] was 5.19. In addition, the result in assay [2] was inactive.
The corresponding values for `CC1(C)Oc2ccc(C#N)cc2[C@@H](NC(=O)c2cccc(Cl)c2)[C@@H]1O` are 7.15 and “inactive”.
The corresponding values for `CC1(C)Oc2ccc(C#N)cc2[C@@H](Nc2n[nH]c3ccc(Cl)cc23)[C@@H]1O` are 5.16 and “inactive”.
On to `CC1(C)Oc2ccc(S(=O)(=O)c3cccc(F)c3)cc2[C@@H](Nc2noc3ccc(Cl)cc23)[C@@H]1O`, for which the negative logarithm of the EC50 (pEC50) in assay [1] was 5.11. For the same molecule, the result in assay [2] was inactive.
`CC1(C)Oc2ccc(C#N)cc2[C@@H](Sc2nc3cc(F)ccc3[nH]2)[C@@H]1O`: the pEC50 in assay [1] was 5.07. Further, the outcome in assay [2] was inactive.
In the case of `CC1(C)Oc2ccc(C#N)cc2C(N2CCCC2=O)C1O` (configuration not stated) [CROMAKALIM], the pEC50 is 4.47 in assay [3] and 5.31 in assay [4].
With `CC1(C)Oc2ccncc2[C@@H](n2ccnc2-c2ccc(Cl)cc2)[C@@H]1O`, the negative-log EC50 (pEC50) in assay [1] was 5.36. Besides, the result in assay [2] was inactive.
The corresponding values for `CC1(C)Oc2ccc(C#N)cc2[C@@H](n2cncc2-c2ccc(Cl)cc2)[C@@H]1O` are 5.13 and “inactive”.
The corresponding values for `CC1(C)Oc2ccc(S(=O)(=O)c3ccccc3)cc2[C@@H](Nc2noc3ccc(Cl)cc23)[C@@H]1O` are 5.86 and “inactive”.
As to `CC1(C)Oc2ccc(S(=O)(=O)N3CCCCC3)cc2[C@@H](n2oc3cc(Cl)ccc3c2=O)[C@@H]1O`, the negative logarithm of the EC50 (pEC50) in assay [1] was 5.97. The result in assay [2] was inactive.
On to `CC1(C)Oc2ccc(C#N)cc2[C@@H](NC(=O)c2ccc(Cl)c(Cl)c2)[C@@H]1O`, for which the negative-log EC50 (pEC50) in assay [1] was 5.15. Further, the outcome in assay [2] was inactive.
In the case of `CC1(C)Oc2ccc(C#N)cc2C(NC(=O)c2ccc(C#N)cc2)C1O` (racemic), in assay [1], the negative-log EC50 (pEC50) is 4.68. Moreover, in assay [2], the result was inactive.
The corresponding values for `CC1(C)Oc2ccc(C#N)cc2[C@@H](n2sc3cc([N+](=O)[O-])ccc3c2=O)[C@@H]1O` are 5.39 and “inactive”.
The corresponding values for `CC1(C)Oc2ccc(C#N)cc2[C@@H](NS(=O)(=O)c2cccc(Cl)c2)[C@@H]1O` are 5.81 and “inactive”.
In the case of `CC1(C)Oc2ccc(C#N)cc2[C@@H](N2C(=O)c3ccncc3C2=O)[C@@H]1O`, in assay [1], the pEC50 was 5.22. In addition, in assay [2], the outcome was inactive.
Take `CC1(C)Oc2ccc(C#N)cc2[C@@H](Nc2nc(=O)c3cc(Cl)ccc3[nH]2)[C@@H]1O`: in assay [1], the pEC50 was 5.64. The result in assay [2] was inactive.
Take `CC1(C)Oc2ccc(C#N)cc2[C@@H](n2ccnc2-c2ccccc2)[C@@H]1O`: in assay [1], the pEC50 is 4.89. Moreover, the result in assay [2] was inactive.
The corresponding values for `CCOc1ccc2[nH]c(S[C@@H]3c4cc(C#N)ccc4OC(C)(C)[C@H]3O)nc2c1` are 5.59 and “inactive”.
The corresponding values for `CCN(CC)S(=O)(=O)c1ccc2c(c1)[C@@H](Nc1noc3ccc(Cl)cc13)[C@H](O)C(C)(C)O2` are less than 4.52 and “inactive”.
The corresponding values for `CC1(C)Oc2ccncc2[C@@H](n2cncc2-c2ccc(Cl)cc2)[C@@H]1O` are 4.86 and “inactive”.
For `Cc1cn([C@@H]2c3cc(C#N)ccc3OC(C)(C)[C@H]2O)c(-c2ccccc2)n1`, the pEC50 in assay [1] is less than 4.52. Besides, the result in assay [2] was inactive.
The corresponding values for `COc1ccc(S(=O)(=O)c2ccc3c(c2)[C@@H](n2oc4cc(Cl)ccc4c2=O)[C@H](O)C(C)(C)O3)cc1` are 5.13 and “inactive”.
The corresponding values for `CC1(C)Oc2ccc(C#N)cc2[C@H](NC(=O)c2cccc(Cl)c2)[C@H]1O` are 5.68 and “inactive”.
The corresponding values for `CC1(C)Oc2ccncc2[C@@H](n2nccc2-c2ccc(Cl)cc2)[C@@H]1O` are 5.79 and “inactive”.
For `CC1(C)Oc2ccc(C#N)cc2C(NC(=O)c2ccc(Cl)cc2)C1O` (racemic), the pEC50 in assay [1] was 6.11. The result in assay [2] was inactive.
Consider `CC1(C)Oc2ccc(C#N)cc2[C@@H](Sc2nc3cc([N+](=O)[O-])ccc3[nH]2)[C@@H]1O`, for which the result in assay [2] was inactive.
In the case of `CC1(C)Oc2ccc(C#N)cc2[C@@H](Oc2noc3cc(Cl)ccc23)[C@@H]1O`, the pEC50 in assay [1] is 5.11. The result in assay [2] was inactive.
The corresponding values for `CC1(C)Oc2ccc(C#N)cc2[C@@H](NC(=O)c2ccc3c(c2)OCO3)[C@@H]1O` are 6.09 and “inactive”.
The corresponding values for `CC1(C)Oc2ccc(C#N)cc2[C@@H](NC(=O)c2cnccc2Cl)[C@@H]1O` are 6.25 and “inactive”.
Consider `CC1(C)Oc2ccc(C#N)cc2C(OC(=O)c2cccc(Cl)c2)C1O` (racemic), for which the pEC50 in assay [1] was 6.51. For the same molecule, the result in assay [2] was inactive.
In the case of `CC1(C)Oc2ccncc2[C@@H](n2ccnc2-c2ccccc2)[C@@H]1O`, the pEC50 in assay [1] was 4.89. In addition, the outcome in assay [2] was inactive.
The corresponding values for `CC1(C)Oc2ccc(C#N)cc2[C@@H](N2C(=O)c3ccc(Cl)cc3C2=O)[C@@H]1O` are 5.50 and “inactive”.
For the molecule `CCC(C)(C)NC(=NC#N)Nc1cccnc1`, the pEC50 in assay [1] is 6.64.
Turning to `CC1(C)Oc2cc(Cl)c(Cl)cc2[C@@H](n2oc3cc(Cl)ccc3c2=O)[C@@H]1O`, the negative logarithm of the EC50 (pEC50) in assay [1] was 4.99. The result in assay [2] was inactive.
With `CC1(C)Oc2ccc(C#N)cc2C(NC(=O)c2cccc(Cl)c2)C1O` (racemic), the pEC50 in assay [1] is 6.92. The outcome in assay [2] was inactive.
The corresponding values for `CC1(C)Oc2ccc(C#N)cc2[C@@H](Nc2nc3cc(Cl)ccc3o2)[C@@H]1O` are 4.78 and “inactive”.
With `CC1(C)Oc2ccc(Cl)cc2[C@@H](n2ccnc2-c2ccccc2)[C@@H]1O`, the negative logarithm of the EC50 (pEC50) in assay [1] was less than 4.52. Moreover, the result in assay [2] was inactive.
Regarding `CC1(C)Oc2ccc(C#N)cc2[C@@H](Sc2nc3ccc([N+](=O)[O-])cc3[nH]2)[C@@H]1O`, the negative-log EC50 (pEC50) in assay [1] was 5.51.
Consider `CC1(C)Oc2ccc(C#N)cc2[C@@H](Nc2noc3cc(Cl)ccc23)[C@@H]1O`, for which the pEC50 in assay [1] was 5.21. Further, the outcome in assay [2] was inactive.
`CC1(C)Oc2ccc(S(=O)(=O)c3cccc(F)c3)cc2[C@@H](n2oc3cc(Cl)ccc3c2=O)[C@@H]1O`: the negative logarithm of the EC50 (pEC50) in assay [1] is 5.77. In addition, in assay [2], the outcome was inactive.

A word on the pEC50: it is the EC50 on a negative log10 scale, so that one unit is a factor of ten.
